Most compounds without a hit are left out; they make up all but 4.6% or so of the library.
TAAR1 antagonist – antagonists of human TAAR1 | 1.5% of 360,000 active | inhibition, % at 3 µM | Q96RJ0 | CHO RD-HGA16 TAAR1, Fluo-8 calcium fluorescence, antagonist;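 active means inhibition above a per-plate cutoff, the mean inhibition of test compounds on that plate plus 3 SD, cut at about 49% in these data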;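 further: 0% = DMSO plus EC80 beta-PEA response and 100% = DMSO alone without agonist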
Target sequence (Q96RJ0 whole entry, looked up): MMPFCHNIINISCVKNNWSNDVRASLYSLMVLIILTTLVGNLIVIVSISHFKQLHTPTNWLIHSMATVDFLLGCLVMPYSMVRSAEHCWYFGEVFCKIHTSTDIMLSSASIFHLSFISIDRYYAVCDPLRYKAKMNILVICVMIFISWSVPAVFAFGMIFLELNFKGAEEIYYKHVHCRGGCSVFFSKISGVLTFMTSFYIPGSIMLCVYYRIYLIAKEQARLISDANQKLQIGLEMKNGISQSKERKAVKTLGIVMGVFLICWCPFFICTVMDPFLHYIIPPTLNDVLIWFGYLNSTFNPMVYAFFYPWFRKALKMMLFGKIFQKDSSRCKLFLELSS
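Test system: RD-HGA16 CHO cells with stable hTAAR1 and Gα16 / Probe or stimulus: EC80 β-phenethylamine stimulus / Times: seeding 17-24 h prior, 75-min 37 °C, 30-min RT dye loading / Detection: Fluo-8 calcium-sensitive fluorescence / Read-out basis: % inhibition scaled between DMSO and EC80 PEA controls / Repeats: singlicate, one well per test compound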
TAAR1 agonist – human TAAR1 agonism; CHO RD-HGA16 TAAR1, Fluo-8 calcium fluorescence; vehicle wells 0%, saturating PEA agonist 100%; activation, % at 3 µM; 0.99% of 360,000 active;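 active means activation above the mean activation of all test compounds in the run plus 3 SD, cut at about 38% in these data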
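System: CHO-derived RD-HGA16 cells with stable Gα16 and human TAAR1 / Times: 17-24 h plating, Fluo-8 75 min 37 °C, 30 min RT / Technique: calcium-sensitive Fluo-8 signal, excitation 470-495, emission 515-575 nm / Measure: % activation relative to PEA EC100 response / Benchmarks: DMSO and PEA EC100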
OX1R antag-1 – antagonists of human orexin 1 receptor; O43613; CHO/OX1R cells, Fluo-8 calcium fluorescence, orexin A; inhibition, % at 5 µM; 0.43% of 330,000 active;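 active means inhibition above its plate's threshold, mean inhibition of all tested compounds on the plate plus 3 SD, cut at about 37% in these data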;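 further: 0% = orexin A challenge wells and 100% = SB-334867-A antagonist wells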
Target sequence (O43613 whole entry, looked up): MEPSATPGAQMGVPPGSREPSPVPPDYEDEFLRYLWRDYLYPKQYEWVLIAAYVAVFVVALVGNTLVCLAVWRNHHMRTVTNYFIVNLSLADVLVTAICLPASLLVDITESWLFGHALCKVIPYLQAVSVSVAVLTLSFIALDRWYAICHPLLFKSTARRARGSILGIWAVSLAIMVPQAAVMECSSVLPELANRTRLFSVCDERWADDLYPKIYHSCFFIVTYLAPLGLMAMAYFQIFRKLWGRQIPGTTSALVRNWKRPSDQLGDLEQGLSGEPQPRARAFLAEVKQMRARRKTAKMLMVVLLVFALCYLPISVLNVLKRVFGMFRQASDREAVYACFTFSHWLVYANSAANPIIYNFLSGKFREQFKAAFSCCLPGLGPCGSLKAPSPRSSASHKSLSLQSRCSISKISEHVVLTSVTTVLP
OX1R antag-2 – blocks the human orexin 1 receptor. O43613. OX1R-expressing cells, FRET antagonist read-out. inhibition, % at 6.6 µM. 1.8% of 330,000 active. AID 485270; in the data active means inhibition mostly above about 38%, no sharp cut-off; inactive means mostly below about 40%;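 further: 0% = agonist challenge alone and 100% = reference antagonist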
CHO parental Ca – counter-screen: ATP calcium response change in parental CHO cells | parental CHO-K1, ATP-induced calcium, Fluo-8 fluorescence | AID 463079 | inhibition, % at 5.6 µM | 0.63% of 330,000 active;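 active means inhibition above that plate's mean sample inhibition plus 3 SD, cut at about 26% in these data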;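 further: 0% = ATP-challenged DMSO wells and 100% = DMSO wells without ATP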
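Material – parental CHO cells · Reagent – ATP stimulus · Compound – single nominal dose of 5.6 µM per compound · Detection – Fluo-8 fluorescence · Read-out basis – percent inhibition of calcium signal · Controls – ATP-challenged DMSO wells low, unchallenged DMSO wells high · Repeats – no replicates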
GPR7 antag – human neuropeptides B/W receptor 1 antagonism | 1.1% of 290,000 active | GPR7-expressing cells, fluorescence antagonist assay | inhibition, % at 4.4 µM; in the data active means inhibition above about 16%, passing the limit was not always enough;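 further: cells stimulated with the agonist NPW; 0% = agonist with vehicle and 100% = vehicle without agonist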
TAAR1 ag confirm – confirmation of human TAAR1 agonists | shares compounds with TAAR1 agonist | CHO RD-HGA16 TAAR1, Fluo-8 calcium fluorescence; scaled: DMSO 0%, maximal phenethylamine 100% | activation, % at 3 µM | 82% of 2,400 active | AID 651783;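 active means activation above a cutoff set at the run's mean compound activation plus 3 SD, cut at about 39% in these data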
Ga16 ag counter – counter-screen for TAAR1 agonists: nonselective agonists in parental cells. shares compounds with TAAR1 agonist. CHO-Ga16 parental, Fluo-8 calcium fluorescence; normalized to maximal ATP response, DMSO zero. activation, % at 3 µM. 50% of 2,400 active;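 active means activation above the run cutoff, the mean activation over all tested wells plus 3 SD, cut at about 12% in these data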;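 further: 0% = DMSO wells and 100% = maximal ATP response on the peak over basal ratio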
TAAR1 desens – counter-screen for human TAAR1 agonists: agonists that desensitize TAAR1; shares compounds with TAAR1 agonist; CHO RD-HGA16 hTAAR1, Fluo-8 calcium, beta-PEA response inhibition; inhibition, % at 3 µM; 46% of 2,400 active;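 active means inhibition above the run cutoff, the mean inhibition of all test compounds plus 3 SD, cut at about 49% in these data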;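 further: beta-PEA stimulus applied at its EC80; loss of beta-PEA calcium signal after compound pretreatment read as receptor desensitization; 0% = DMSO with beta-PEA at EC80 and 100% = DMSO alone without agonist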
Ga16 antag count – counter-screen for TAAR1 agonists: nonselective Ga16 antagonists; CHO-Ga16 ATP-induced calcium, Fluo-8 fluorescence; AID 651952; shares compounds with TAAR1 agonist; inhibition, % at 3 µM; 39% of 2,400 active;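 active means inhibition above the plate's mean compound inhibition plus 3 SD, computed per plate, cut at about 22% in these data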;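 further: 0% = EC80 ATP with DMSO and 100% = DMSO wells without ATP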
Starred values were filed as active, the others as inactive; nt = no result shown; ! = a repeat was not active.

SMILES | TAAR1 antagonist | TAAR1 agonist | OX1R antag-1 | OX1R antag-2 | CHO parental Ca | GPR7 antag | TAAR1 ag confirm | Ga16 ag counter | TAAR1 desens | Ga16 antag count
CC(C)C[C@@H]1COc2cc(N3CCCC3)ccc2S(=O)(=O)N1 | -17 | 1 | nt | nt | nt | nt | nt | nt | nt | nt
O=C(COC(=O)CN1C(=O)C2CC=CCC2C1=O)Nc1cccc([N+](=O)[O-])c1 (stereo not drawn) | -11 | 2 | nt | nt | nt | nt | nt | nt | nt | nt
Nc1nonc1-n1nnc(C(=O)N/N=C/c2ccc(Br)cc2)c1-c1ccc2c(c1)OCO2 | 93* | 154* | -1 | -1 | -1 | 0 | 150* | 112* | 97* | 81*
CCCCCCCCN1C(=O)[C@H](CC(=O)N2CCCC2)C[C@@]2(C(=O)OC)CCCCC=C12 | -46 | 0 | nt | nt | nt | nt | nt | nt | nt | nt
C[C@H](NC(=O)OCc1ccccc1)C(=O)N[C@@H](Cc1c[nH]c2ccccc12)C(=O)O | 17 | 1 | -18 | 13 | -4 | nt | nt | nt | nt | nt
COC(=O)c1cc2c(c3c4cc(OC)ccc4n(S(=O)(=O)c4ccc(F)cc4)c13)C(=O)N(CC(C)C)C2 | -47 | -2 | nt | nt | nt | nt | nt | nt | nt | nt
Cc1ccc(/C=C2\C(=O)ON=C2c2ccccc2)o1 | 17 | 7 | -4 | 1 | 4 | 10 | nt | nt | nt | nt
OC(CNC1CCCc2ccccc21)COc1ccc2ccccc2c1 (stereo not drawn) | 15 | 69* | -9 | 6 | 1 | 6 | 100* | 28* | 70* | 31*
Cc1ccc(OCC(=O)NNC(=S)NC(=O)C2CC2)c(C)c1 | 14 | 49* | nt | nt | nt | -11 | 48* | 50* | 36 | 39*
CCN(CC)c1ccc(/C=C(\C#N)C(=O)c2ccc(Br)cc2)cc1 | 91* | 215* | 78* | 13 | 54* | 9 | 315* | 325* | 105* | 103*
C=CCNc1cccc2c1S(=O)(=O)N[C@H](CC(C)C)CO2 | 7 | -2 | nt | nt | nt | nt | nt | nt | nt | nt
C=CCN(C(=O)c1csnn1)C(C(=O)NCc1ccccc1)c1cccs1 (stereo not drawn) | 1 | 0 | -18 | 22 | -17 | -14 | nt | nt | nt | nt
Cc1c(NCc2cc(Cl)ccc2O)c(=O)n(-c2ccccc2)n1C | 26 | 50* | -30 | 11 | 1 | 4 | 25 | 6 | 24 | 13
CN1C(C(=O)NCCc2cccs2)CC2Cn3c(nc4cc5ccccc5cc43)C21 (stereo not drawn) | 51* | 78* | -14 | 30 | -11 | nt | 92* | 15* | 83* | 11
O=c1cc(CSc2nnnn2-c2ccccc2)nc(Nc2ccc(F)cc2)[nH]1 | 32 | 66* | 20 | 16 | -6 | 19 | 97* | 5 | 67* | 26*
COc1cccc(NC(=O)CCNS(=O)(=O)c2cccc3nonc23)c1 | -2 | 2 | -10 | 26 | -1 | -7 | nt | nt | nt | nt
COC(=O)C1=C(C)N(Cc2cccc(C(F)(F)F)c2)C(=NCC2CC2)NC1c1cccc(Cl)c1 (stereo not drawn) | 77* | 72* | nt | nt | nt | nt | 61* | 35* | 66* | 55*
O=C(COc1ccccc1)NC(=S)Nc1cccc2cc(O)ccc12 | 45 | 72* | -14 | -9 | -2 | -8 | 67* | 24* | 49* | 29*
Cc1cccc(CCNCc2c(C(=O)O)c(C)n(-c3ccccc3)c2C)c1 | 6 | 58* | -35 | 0 | -29 | -4 | 78* | 1 | 44 | 3
CCCN(CCC)C(=O)c1cn(CC)c2ccc(S(=O)(=O)N3CCCCC3)cc2c1=O | -17 | 0 | -30 | 25 | 2 | 4 | nt | nt | nt | nt
O=[N+]([O-])c1ccccc1NC(=S)N/N=C/c1ccc(O)c(O)c1 | 13 | 52* | -12 | 16 | 4 | -6 | 84* | 6 | 56* | 10
O=C(COCC(=O)N/N=C/c1ccc(F)cc1)N/N=C/c1ccc(F)cc1 | 7 | 54* | -7 | 17 | 5 | 1 | 66* | 1 | 42 | 14
CCOc1cc(/C=C2/C(=O)NN(c3cccc(Cl)c3)C2=O)ccc1O | -13 | 53* | -13 | 0 | -6 | -12 | 62* | 18* | 17 | 11
O=c1[nH]cc(NCCc2ccccc2)c(=O)[nH]1 | nt | nt | -11 | 16 | -21 | -9 | nt | 0 | nt | 16
NC(c1csc(Nc2ccc(C(F)(F)F)cn2)n1)C1CCCCC1 (stereo not drawn) | 20 | 76* | nt | nt | nt | nt | 75* | 43* | 60* | 55*
SMILES | TAAR1 antagonist | TAAR1 agonist | OX1R antag-1 | OX1R antag-2 | CHO parental Ca | GPR7 antag | TAAR1 ag confirm | Ga16 ag counter | TAAR1 desens | Ga16 antag count
C/C(NCCc1ccc(O)cc1)=C1/CCOC1=O | 83* | 83* | nt | nt | nt | nt | 91* | 3 | 69* | -6
COc1ccc(CC(N)c2csc(Nc3ccc(C(=O)c4ccccc4)cc3)n2)cc1 (stereo not drawn) | 33 | 51* | nt | nt | nt | nt | 39* | 27* | 31 | 38*
CCc1ccc(/C=C2/Sc3ccccc3N(CC(=O)NCCCOC)C2=O)cc1 | nt | nt | -6 | 18 | -13 | 6 | nt | nt | nt | nt
CN(C[C@H](Cc1ccccc1)N(C[C@H](Cc1cccc2ccccc12)N(CCc1ccccc1)N=O)N=O)N=O | -5 | 69*! | -37 | 6 | -19 | nt | 46* | 1 | 5 | 10
CC(=O)c1sc2nc(-c3cccs3)cc(C(F)(F)F)c2c1N | 64* | 72* | 42* | 25 | 32 | 5 | 65* | 84* | 64* | 70*
O=S(=O)(NCCc1ccccc1)c1cccc2cccnc12 | -9 | 63* | -21 | 18 | -12 | 2 | 78* | 11 | 41 | 6
COc1cccc(CC(=O)OCC(=O)N(C)CC(=O)Nc2ccccc2Cl)c1 | -11 | 7 | -4 | 1 | -8 | nt | nt | nt | nt | nt
CCCc1c(-c2ccccc2)ncn1Cc1ccccc1OC | -3 | 3 | nt | nt | nt | nt | nt | nt | nt | nt
C[C@@H]1CN([C@H](C)CO)C(=O)CCCn2cc(nn2)CO[C@H]1CN(C)C(=O)c1ccccc1 | 10 | 3 | nt | nt | nt | nt | nt | nt | nt | nt

Source: PubChem (The Scripps Research Institute Molecular Screening Center)
